Assay results from ChEMBL document CHEMBL1158787, “Antibiotic terpenoid chloro-dihydroquinones from a new marine actinomycete” (J Nat Prod, 2005).
≈ marks a conversion by molar mass, not a printed value.

Tests used:
Staphylococcus aureus = assay: Antimicrobial activity against methicillin-resistant Staphylococcus aureus; format: functional
In short: (§1)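 Broth microdilution: MRSA or VREF grown overnight at 37 °C in GYT medium (0.1% glucose, 0.25% yeast extract, 0.5% tryptone), adjusted to OD 0.04–0.06, then diluted 1:10. Test materials serially diluted 1:2, incubated 16–18 h at 37 °C. Vancomycin (MRSA) or penicillin G (VREF) as positive controls, DMSO as negative control. MIC read from OD600.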

Enterococcus faecium = assay: Antimicrobial activity against vancomycin resistant Enterococcus faecium; format: functional; in short: as §1
[1] = Cytotoxicity against human […] cell after 72 hrs by MTS assay; format: functional, cell-based
In short: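 HCT-116 colon carcinoma cells were preincubated overnight at 37 °C in 5% CO2/air. Test materials were serially diluted 1:4, with etoposide as positive control and DMSO as negative control. After 72 h, viability was read as MTS reduction to formazan at 490 nm. IC50 was calculated from the curves.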

SMILES | MIC (Staphylococcus aureus) | MIC (Enterococcus faecium) | IC50 [1]
C=C1CC[C@H](Cl)C(C)(C)[C@@H]1C[C@@]12OC(C)(C)[C@H](Cl)C=C1C(=O)c1c(cc(O)c(C)c1O)C2=O | 1.95 µg/mL (≈ 3.95 µM) | 1.95 µg/mL (≈ 3.95 µM) | –
C=C1CC[C@H](Cl)C(C)(C)[C@@H]1C[C@@]12OC(C)(C)[C@H](Cl)C[C@]1(Cl)C(=O)c1c(cc(O)c(C)c1O)C2=O | 1.9 µg/mL (≈ 3.59 µM) | 3.9 µg/mL (≈ 7.36 µM) | 1.84 µg/mL (≈ 3.47 µM)
Cc1c(O)cc2c(c1O)C(=O)C1=C[C@@H](Cl)C(C)(C)O[C@@]1(C[C@H]1C(C)(C)[C@@H](Cl)CC[C@]1(C)O)C2=O | 15.6 µg/mL (≈ 30.5 µM) | 15.6 µg/mL (≈ 30.5 µM) | 0.97 µg/mL (≈ 1.9 µM)
Cc1c(O)cc2c(c1O)C(=O)[C@H]1C[C@@H](Cl)C(C)(C)O[C@@]1(C[C@H]1C(C)(C)[C@@H](Cl)CC[C@]1(C)O)C2=O | 1.95 µg/mL (≈ 3.8 µM) | 3.9 µg/mL (≈ 7.6 µM) | 2.4 µg/mL (≈ 4.67 µM)
